Experimental data collected from several papers.
In brackets after ≈: the same amount, converted by molar mass.

CC1(C)S[C@@H]2[C@H](NC(=O)[C@H](N)c3ccccc3)C(=O)N2[C@H]1C(=O)O  MIC (Micrococcus luteus; microbial growth, broth dilution; ATCC4698; 43 h): 0.5 µg/mL
CC(=O)c1sc(N/N=C/c2c(-c3ccccc3)nc3ncccn23)nc1C  inhibition zone (Escherichia coli; microbial growth, well diffusion; ATCC25922; 100 µg/mL): 14 mm
CCS(=O)(=O)Oc1cc(C=NNC(=O)CSc2nc3c(C)cccc3c(=O)n2-c2ccccc2)ccc1OC  inhibition zone (Staphylococcus aureus; microbial growth, well diffusion; MRSA; 20 µg/mL): 3 mm
CNC(C)C1CCC(N)C(OC2C(N)CC(N)C(OC3OCC(C)(O)C(NC)C3O)C2O)O1 (centres unmarked)  MBC (Escherichia coli; microbial killing, broth dilution; ATCC25922; 24 h): 4 mM (≈ 1910 µg/mL)
CCOC(=O)/C=C1/SC(N/N=C/c2c(-c3ccc(F)cc3)nc3ncccn23)=NC1=O  inhibition zone (Escherichia coli; microbial growth, well diffusion; ATCC25922; 100 µg/mL): 10 mm
CCCSc1ccc2nc(NC(=O)OC)[nH]c2c1  EC50 (Angiostrongylus cantonensis; parasite motility; 24 h, larva): 10.7 µM
C=C[C@]1(C)C[C@@H](OC(=O)CS[C@@H]2C[C@H]3CC[C@@H](C2)N3C)[C@]2(C)[C@H](C)CC[C@]3(CCC(=O)[C@H]32)[C@@H](C)[C@@H]1O  MIC90 (Staphylococcus aureus; microbial growth; MSSA; clinical isolate): 0.0625 µg/mL (≈ 0.121 µM)
CN[C@H](CC(C)C)C(=O)N[C@H]1C(=O)N[C@@H](CC(N)=O)C(=O)N[C@H]2C(=O)N[C@H]3C(=O)N[C@H](C(=O)N[C@H](C(=O)O)c4cc(O)cc(O)c4-c4cc3ccc4O)[C@H](O)c3ccc(c(Cl)c3)Oc3cc2cc(c3O[C@@H]2O[C@H](CO)[C@@H](O)[C@H](O)[C@H]2O[C@H]2C[C@](C)(N)[C@H](O)[C@H](C)O2)Oc2ccc(cc2Cl)[C@H]1O  MIC (Micrococcus luteus; microbial growth, broth dilution; DSM1790): 0.17 µM
CN[C@H](CC(C)C)C(=O)N[C@H]1C(=O)N[C@@H](CC(N)=O)C(=O)N[C@H]2C(=O)N[C@H]3C(=O)N[C@H](C(=O)N[C@H](C(=O)O)c4cc(O)cc(O)c4-c4cc3ccc4O)[C@H](O)c3ccc(c(Cl)c3)Oc3cc2cc(c3O[C@@H]2O[C@H](CO)[C@@H](O)[C@H](O)[C@H]2O[C@H]2C[C@](C)(N)[C@H](O)[C@H](C)O2)Oc2ccc(cc2Cl)[C@H]1O  MIC (Staphylococcus aureus; microbial growth, agar dilution; ATCC29213): 1 µg/mL
OC(Cn1cncn1)(Cn1cncn1)c1ccc(F)cc1F  MIC (Alternaria solani; microbial growth, broth dilution): 16 µg/mL
CCCS(=O)(=O)Oc1ccc(C=NNC(=O)CSc2nc3ccc(Cl)cc3c(=O)n2-c2ccccc2)cc1  inhibition zone (Staphylococcus aureus; microbial growth, well diffusion; MRSA; 20 µg/mL): 2 mm
O=c1cc(Nc2ccccc2)c2ccccc2o1  MIC90 (Escherichia coli; microbial growth, broth dilution): 9 µg/mL (≈ 37.9 µM)
O=C1C(=O)c2cccnc2-c2ncccc21  EC50 (Angiostrongylus cantonensis; parasite motility; 24 h, larva): 25.6 µM
CN[C@H](CC(C)C)C(=O)N[C@H]1C(=O)N[C@@H](CC(N)=O)C(=O)N[C@H]2C(=O)N[C@H]3C(=O)N[C@H](C(=O)N[C@H](C(=O)O)c4cc(O)cc(O)c4-c4cc3ccc4O)[C@H](O)c3ccc(c(Cl)c3)Oc3cc2cc(c3O[C@@H]2O[C@H](CO)[C@@H](O)[C@H](O)[C@H]2O[C@H]2C[C@](C)(N)[C@H](O)[C@H](C)O2)Oc2ccc(cc2Cl)[C@H]1O  MIC (Micrococcus luteus; microbial growth, broth dilution; ATCC4698): 0.34 µM
